Each block holds one compound with its values, some of them ahead of it.
How the values were obtained:
Caco-2 cells [1] = test: FA transport and metabolism across differentiated Caco-2 monolayers; type: in vitro ADME, human; conditions: for effect on transepithelial transport of FA (apical to basolateral): vs untreated (abstract, discussion); for effect on FA-sul in apical compartment / increase of FA-glu in basal compartment: n=6, P<.01
Method in brief: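 Caco-2 monolayers were pretreated apically with 1 mM SCFA/lactate or mix from day 7 and used at 21–23 days after 30 min HBSS (pH 7.4) equilibration at 37°C; monolayers with TEER <930 Ω cm2 were discarded. Apical 500 µM test compound was applied for 1 h. Apical and basal samples were stabilised with ascorbic acid and spiked with acetic acid (10 mM final) and DMCA internal standard (10 µM final). LC-MS/MS MRM quantified parent and conjugates. Six biological replicates in duplicate; t test.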

Caco-2 cells [2] = test: HT transport and phase II metabolism across differentiated Caco-2 monolayers; type: in vitro ADME, human; conditions: for rate of appearance of HT conjugate in apical compartment / rate of appearance of HT conjugate in basal compartment: 20 μM HT apical, HT-7-sul as HT-3′-sul equivalents; for decrease of HT-3′-glu 2 formation: acetate: in both compartments; for effect on efflux of HT-7-glu to both compartments: chronic treatment 1 mM 14 days (discussion)
Method in brief: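 Caco-2 monolayers on transwells were pretreated apically with 1 mM SCFA/lactate or mix from day 7 to day 21–23. Cells were equilibrated in HBSS (1.8 mM CaCl2, pH 7.4) for 30 min at 37°C, and monolayers below 930 Ω cm2 TEER were discarded. Apical 20 µM test compound was applied for 1 h. Both compartments were sampled with 100 µM ascorbic acid and analysed by LC-MS/MS MRM (daidzein internal standard, matrix-matched calibration). n=6 in duplicate; t test.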

Caco-2 cells [3] = test: SA transport across differentiated Caco-2 monolayers; type: in vitro ADME, human; conditions: for effect on SA transport / increase of SA in the basolateral compartment: 1 mM 14 days, vs untreated cells; for increase of SA in the basolateral compartment: n=6, P=.003
Method in brief: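 Pretreated Caco-2 transwell monolayers (1 mM apical SCFA/lactate or mix from day 7, used at 21–23 days) were equilibrated in HBSS (pH 7.4) for 30 min at 37°C; monolayers under 930 Ω cm2 TEER were excluded. Apical 1 mM MCT substrate was incubated for 30 min. Both compartments were analysed by HPLC-UV at 303 nm, with DMCA internal standard at 326 nm. Six biological replicates in duplicate; t test, P<.01.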

MCT1 (SLC16A1) mRNA = test: MCT1 gene expression by ddPCR in Caco-2 cells; type: cell-based, human; conditions: 1 mM 14 days, vs control
Method in brief: (§1)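 Caco-2 cells were seeded on transwells at 6×104 cm−2 and grown 21–23 days. From day 7 the apical medium was FBS-free with 1 mM Na-acetate, -propionate, -butyrate, -lactate or an equimolar mix (0.25 mM each); basal medium had 20% FBS; 0.1% DMSO served as control. RNA (1 µg) was reverse-transcribed. Duplex TaqMan ddPCR used 0.65 ng cDNA per reaction, with target FAM and TBP VIC. Copies/ng cDNA were derived by Poisson analysis. Four biological replicates from two seedings, each with three technical replicates; t test.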

MCT4 (SLC16A3) mRNA = test: MCT4 gene expression by ddPCR in Caco-2 cells; type: cell-based, human; conditions: vs control; for increase of MCT4 mRNA: 1 mM 14 days (mix 0.25 mM each), n=4
Method in brief: as §1

ABCG2 mRNA = test: ABCG2 gene expression by ddPCR in Caco-2 cells; type: cell-based, human; conditions: vs control; for effect on ABCG2 mRNA: 1 mM 14 days; for decrease of ABCG2 mRNA: 1 mM 14 days (mix 0.25 mM each)
Method in brief: as §1

MCT1 protein = MCT1 protein abundance by ProteinSimple WES in Caco-2 cells; type: cell-based, human; conditions: 1 mM 14 days, vs control
UGT1A protein = UGT1A protein abundance by ProteinSimple WES in Caco-2 cells; type: cell-based, human; conditions: 1 mM 14 days; for decrease of UGT1A protein levels: vs control; for effect on UGT1A protein: vs control (discussion)
Caco-2 cells [4] = test: Transepithelial Electrical Resistance; type: cell-based, human; conditions: 1 mM apical pretreatment 14 days, n=36; for average TEER value after pretreatment: untreated 1149±23
Method in brief: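 Caco-2 cells were seeded on transwells at 6×104 cm−2 and exposed apically from day 7 to 1 mM Na-acetate, -propionate, -butyrate, -lactate or mix in FBS-free medium (basal 20% FBS; 0.1% DMSO control). At 21–23 days, after HBSS washes and 30 min equilibration at 37°C, 10% CO2, TEER was measured with a voltohmmeter; t test.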

MCT4 protein = MCT4 protein abundance by ProteinSimple WES in Caco-2 cells; type: cell-based, human; conditions: 1 mM 14 days (mix 0.25 mM each), vs control
ABCG2 protein = ABCG2 protein abundance by ProteinSimple WES in Caco-2 cells; type: cell-based, human; conditions: vs control; for decrease of ABCG2 protein levels: 1 mM 14 days
Method in brief: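 Transwell Caco-2 monolayers received 1 mM apical SCFA/lactate or mix (0.25 mM each) from day 7 and were lysed at 21–23 days in Bicine-CHAPS with inhibitors, then BCA-quantified. For capillary WES, 1.5 mg/ml lysate was used with 95°C denaturation for 5 min. α-Tubulin loading control came from the same sample in separate capillaries. Peak areas were quantified. Mean of 3–6 biological replicates ±S.E.M.; t test.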

[5] = 1 mM 14 days, vs untreated, n=6, P<.01
[6] = 1 mM 14 days, vs untreated, n=6, P<.001

- FA transported to the basal compartment (Caco-2 cells [1]; untreated cells, 500 μM FA (1 μmol) apical, 1 h): 1.73 ± 0.17 nmol/min
- FA transported to basal compartment, share of added FA (Caco-2 cells [1]; untreated cells, after 1 h): 10.4%
SMILES: COc1cc(/C=C/C(=O)O)ccc1O [FA, ferulic acid]

- HT transported unchanged to the basolateral compartment (Caco-2 cells [2]; cells not treated with SCFA, 20 μM HT (40 nmol) apical, 1 h): 87 ± 26 pmol/min
- HT transported to basolateral compartment, share of HT added apically (Caco-2 cells [2]; cells not treated with SCFA, after 60 min incubation): 13%
SMILES: COc1ccc([C@@H]2CC(=O)c3c(O)cc(O)cc3O2)cc1O [HT, hesperetin]

- rate of appearance of HT conjugate in apical compartment (Caco-2 cells [2]; untreated cells, 1 h): 2.8 ± 0.1 pmol/min
- rate of appearance of HT conjugate in basal compartment (Caco-2 cells [2]; untreated cells, 1 h): 2.53 ± 0.06 pmol/min
SMILES: COc1ccc(C2CC(=O)c3c(O)cc(O)cc3O2)cc1OS(=O)(=O)O (centres unmarked) [HT-3′-sul, hesperetin-3′-O-sulfate]

- conjugate formed (basal + apical) as share of original HT added apically (Caco-2 cells [2]; untreated cells, 1 h): 2.4%
- rate of appearance of HT conjugate in apical compartment (Caco-2 cells [2]; untreated cells, 1 h): 3.87 ± 0.07 pmol/min
- rate of appearance of HT conjugate in basal compartment (Caco-2 cells [2]; untreated cells, 1 h): 12.33 ± 0.57 pmol/min
SMILES: COc1ccc([C@@H]2CC(=O)c3c(O)cc(O[C@@H]4O[C@H](C(=O)O)[C@@H](O)[C@H](O)[C@H]4O)cc3O2)cc1O [HT-7-glu, Hesperetin-7-O-glucuronide]

- rate of appearance of HT conjugate in apical compartment (Caco-2 cells [2]; untreated cells, 1 h): 2.6 ± 0.06 pmol/min
- rate of appearance of HT conjugate in basal compartment (Caco-2 cells [2]; untreated cells, 1 h): 1.9 ± 0.03 pmol/min
SMILES: COc1ccc([C@@H]2CC(=O)c3c(O)cc(OS(=O)(=O)O)cc3O2)cc1O [HT-7-sul, hesperetin-7-O-sulfate]

- SA transported to the basolateral side, share of original amount added apically (Caco-2 cells [3]; 1 mM SA apical, within 30 min): ~ 10%
SMILES: O=C(O)c1ccccc1O [SA, salicylic acid, reference compound]

SMILES: CC(=O)[O-].[Na+] [acetate, Na-acetate]
- effect on HT-3′-sul efflux to the apical direction (Caco-2 cells [2]; 1 mM 14 days, vs untreated): lower
- decrease of HT-3′-glu 2 formation (Caco-2 cells [2]; [5]): 20%
- effect on FA transport and metabolism (Caco-2 cells [1]; 1 mM 14 days, vs untreated): no effect
- effect on SA transport (Caco-2 cells [3]): did not affect
- increase of MCT1 mRNA (MCT1 (SLC16A1) mRNA; n=4, P≤.02): ~ 20%
- increase of MCT4 mRNA (MCT4 (SLC16A3) mRNA): ~ 20%
- effect on ABCG2 mRNA (ABCG2 mRNA): unaffected
- decrease of MCT1 protein (MCT1 protein; n=3, P<.005): ~ 30%
- decrease of UGT1A protein levels (UGT1A protein): ~ 25%

SMILES: CCCC(=O)O [butyrate, Na-butyrate]
- average TEER value after pretreatment (Caco-2 cells [4]): 1066±31 Ω cm^2
- decrease of average TEER values (Caco-2 cells [4]; vs untreated cells): 7%
- effect on HT-3′-sul efflux to the apical direction (Caco-2 cells [2]; 1 mM 14 days, vs untreated): lower
- increase of HT-7-glu in basal compartment (Caco-2 cells [2]; [5]): 23%
- decrease of HT-3′-glu 2 formation (Caco-2 cells [2]; [5]): 30–40%
- effect on efflux of HT-7-glu to both compartments (Caco-2 cells [2]): increased
- effect on transepithelial transport of FA (apical to basolateral) (Caco-2 cells [1]; 1 mM 14 days): strongly enhanced
- effect on FA-sul in apical compartment (Caco-2 cells [1]; 1 mM 14 days, vs untreated): lower
- increase of FA-glu in basal compartment (Caco-2 cells [1]; 1 mM 14 days, vs untreated): ~ 40%
- increase of SA in the basolateral compartment (Caco-2 cells [3]): 32%
- decrease of MCT1 mRNA (MCT1 (SLC16A1) mRNA): ~ 30%
- effect on MCT4 mRNA (MCT4 (SLC16A3) mRNA; 1 mM 14 days): not affected
- effect on ABCG2 mRNA (ABCG2 mRNA): decreased
- increase of MCT1 protein (MCT1 protein; n=3, P=.01): ~ 40%
- effect on MCT4 protein levels (MCT4 protein): not affected
- effect on ABCG2 protein levels (ABCG2 protein; 1 mM 14 days (mix 0.25 mM each)): not reflected in protein changes
- effect on UGT1A protein (UGT1A protein): did not affect

SMILES: CC(O)C(=O)[O-].[Na+] (centres unmarked) [lactate, Na-lactate]
- average TEER value after pretreatment (Caco-2 cells [4]): 1232±25 Ω cm^2
- increase of TEER (resistance) (Caco-2 cells [4]; vs untreated cells): 7%
- decrease of all HT phase II conjugates in apical compartment (Caco-2 cells [2]; 1 mM 14 days, vs untreated): 13–40%
- effect on HT-3′-sul efflux to the apical direction (Caco-2 cells [2]; 1 mM 14 days, vs untreated): lower
- effect on HT-3′-glu 1 in basolateral side (Caco-2 cells [2]; [5]): substantially decreased
- effect on HT-3′-glu 2 in basolateral side (Caco-2 cells [2]; [5]): substantially decreased
- effect on FA-sul in basolateral compartment (Caco-2 cells [1]; 1 mM 14 days, vs untreated): substantially decreased
- effect on FA-sul in apical compartment (Caco-2 cells [1]; 1 mM 14 days, vs untreated): substantially decreased
- effect on SA transport (Caco-2 cells [3]): did not affect
- decrease of MCT1 mRNA (MCT1 (SLC16A1) mRNA): 20–30%
- decrease of MCT4 mRNA (MCT4 (SLC16A3) mRNA; 1 mM 14 days, P<.001): 20–30%
- decrease of ABCG2 mRNA (ABCG2 mRNA): 20–30%
- decrease of ABCG2 protein levels (ABCG2 protein): ~ 50%
- decrease of UGT1A protein levels (UGT1A protein): ~ 30%

SMILES: CCC(=O)[O-].[Na+] [propionate, Na-propionate]
- effect on HT-3′-sul basolateral transport (Caco-2 cells [2]; 1 mM 14 days, vs untreated): stimulated
- effect on HT-7-sul basolateral transport (Caco-2 cells [2]; 1 mM 14 days, vs untreated): stimulated
- increase of HT-3′-glu 1 in basolateral side (Caco-2 cells [2]; [5]): 34%
- increase of HT-7-glu in basal compartment (Caco-2 cells [2]; [5]): 42%
- effect on efflux of HT-7-glu to both compartments (Caco-2 cells [2]): increased
- effect on FA-sul in basolateral compartment (Caco-2 cells [1]; 1 mM 14 days, vs untreated): favored over efflux to the apical compartment
- increase of FA-glu in apical compartment (Caco-2 cells [1]; 1 mM 14 days, vs untreated): 72%
- effect on transepithelial transport of FA (apical to basolateral) (Caco-2 cells [1]; 1 mM 14 days): strongly enhanced
- higher concentration of DHFA in apical compartment (Caco-2 cells [1]; [6]): 4.1 fold
- higher concentration of DHFA in basal compartment (Caco-2 cells [1]; [6]): 3.4 fold
- increase of FA-glu in basal compartment (Caco-2 cells [1]; 1 mM 14 days, vs untreated): 83%
- increase of SA in the basolateral compartment (Caco-2 cells [3]): 21%
- effect on MCT1 gene expression (MCT1 (SLC16A1) mRNA): unchanged
- increase of MCT4 mRNA (MCT4 (SLC16A3) mRNA): ~ 29%
- decrease of ABCG2 mRNA (ABCG2 mRNA): ~ 18%
- effect on MCT1 protein levels (MCT1 protein): without significant effects
- effect on MCT4 protein levels (MCT4 protein): without significant effects
- decrease of ABCG2 protein levels (ABCG2 protein): ~ 40%
- effect on UGT1A protein (UGT1A protein): did not affect
